Source: ChEMBL document CHEMBL1128557, “Synthesis, antitumor activity, and chemical properties of silaplatin and related platinum (II) and platinum (IV) complexes derived from beta-silyl amines” (J Med Chem, 1995)

Key:
Tumor Cell line [1] = assay: Evaluated in vitro for the log10 molecular concentration that caused 50 % inhibition of tumor growth of 60 human tumor cell lines; type: functional, cell-based
Method in brief: (§1)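 Cells preincubated 24 h, then exposed to the agent at five 10-fold dilutions (0.01–100 μM for the platinum complexes) for 48 h. Cells fixed in situ and stained; solubilized stain read spectrophotometrically. Panel of leukemia, non-small-cell lung, ovarian and renal lines. Log GI50 or TGI taken per cell line in one experiment, then averaged across lines.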

Tumor Cell line [2] = assay: Evaluated in vitro for the log10 molecular concentration that caused […] tumor growth of 60 human tumor cell lines.; type: functional, cell-based; method in brief: as §1
Tumor Cell line [3] = assay: The compound was evaluated in vitro for the log10 molecular concentration that caused 50 % of 60 human tumor cell line kills; type: ADME, cell-based
Method in brief: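 Human tumor cell lines (leukemia, non-small-cell lung, ovarian, renal) were preincubated 24 h. Platinum complexes were then added as five 10-fold dilutions, 0.01–100 μM, for 48 h, followed by in situ fixation and staining, with solubilized stain read spectrophotometrically. Log LC50 (50% cell kill) was averaged across cell lines within one experiment.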

Mus musculus [4] = assay: The compound was evaluated for the mean body weight change (BWC) in mice infected with cisplatin sensitive L1210 Leukemia (dose 10 mg/kg, ip),day 1; type: functional, organism-based; parameters: dose 10 mg/kg
Method in brief: (§2)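 CD2F1 mice implanted ip on day 0 with 10^5 L1210/0 (parent) leukemia cells, in groups of 6 or 10 (20 or 30 controls). Complexes given ip in saline plus Tween 80 on days 1, 5 and 9. BWC is the group mean weight change, day 5 minus day 1. MST is median survival and %ILS is calculated from MST, both from dying mice only, excluding day 30 survivors.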

Mus musculus [5] = assay: The compound was evaluated for the mean body weight change (BWC) in mice infected with cisplatin sensitive L1210 Leukemia (dose 10 mg/kg, ip),day 5; type: functional, organism-based; parameters: dose 10 mg/kg; method in brief: as §2
Mus musculus [6] = assay: The compound was evaluated for the mean body weight change (BWC) in mice infected with cisplatin sensitive L1210 Leukemia (dose 20 mg/kg, ip),day 5; type: functional, organism-based; parameters: dose 20 mg/kg; method in brief: as §2
Mus musculus [7] = assay: The compound was evaluated for the mean body weight change (BWC) in mice infected with cisplatin sensitive L1210 Leukemia (dose 40 mg/kg, ip),day 1; type: functional, organism-based; parameters: dose 40 mg/kg; method in brief: as §2
Mus musculus [8] = assay: The compound was evaluated for the mean body weight change (BWC) in mice infected with cisplatin sensitive L1210 Leukemia (dose 40 mg/kg, ip),day 5; type: functional, organism-based; parameters: dose 40 mg/kg; method in brief: as §2
Mus musculus [9] = assay: The compound was evaluated for the mean body weight change (BWC) in mice infected with cisplatin sensitive L1210 Leukemia (dose 80 mg/kg, ip),day 1; type: functional, organism-based; parameters: dose 80 mg/kg; method in brief: as §2
Mus musculus [10] = assay: The compound was evaluated for the mean body weight change (BWC) in mice infected with cisplatin sensitive L1210 Leukemia (dose 80 mg/kg, ip),day 5; type: functional, organism-based; parameters: dose 80 mg/kg; method in brief: as §2
Mus musculus [11] = assay: The compound was evaluated for the median survival time (MST) in mice infected with cisplatin sensitive L1210 Leukemia (dose 80 mg/kg, ip), day 1; type: functional, organism-based; parameters: dose 80 mg/kg; method in brief: as §2
Mus musculus [12] = assay: The compound was evaluated for the median survival time (MST) in mice infected with cisplatin sensitive L1210 Leukemia (dose 80 mg/kg, ip), day 5; type: functional, organism-based; parameters: dose 80 mg/kg; method in brief: as §2
Mus musculus [13] = assay: The compound was evaluated for the median survival time (MST) in mice infected with cisplatin sensitive L1210 Leukemia (dose 20 mg/kg, ip), day 5; type: functional, organism-based; parameters: dose 20 mg/kg; method in brief: as §2
Mus musculus [14] = assay: The compound was evaluated for the median survival time (MST) in mice infected with cisplatin sensitive L1210 Leukemia (dose 10 mg/kg, ip), day 1; type: functional, organism-based; parameters: dose 10 mg/kg; method in brief: as §2
Mus musculus [15] = assay: The compound was evaluated for the median survival time (MST) in mice infected with cisplatin sensitive L1210 Leukemia (dose 10 mg/kg, ip), day 5; type: functional, organism-based; parameters: dose 10 mg/kg; method in brief: as §2
Mus musculus [16] = assay: The compound was evaluated for the median survival time (MST) in mice infected with cisplatin sensitive L1210 Leukemia (dose 40 mg/kg, ip), day 1; type: functional, organism-based; parameters: dose 40 mg/kg
Method in brief: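 On day 0, 10⁵ parent or cisplatin-resistant L1210 cells were implanted ip into CD2F1 mice, 6 or 10 per dose group (20 or 30 controls). Dosing was ip on days 1, 5 and 9 in saline plus Tween 80. Median survival time was taken from dying mice only, excluding day-30 survivors. Both sublines were tested concurrently.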

Mus musculus [17] = assay: The compound was evaluated for the median survival time (MST) in mice infected with cisplatin sensitive L1210 Leukemia (dose 40 mg/kg, ip), day 5; type: functional, organism-based; parameters: dose 40 mg/kg; method in brief: as §2

| Substance | GI50 (Tumor Cell line [1]) [µM] | TGI (Tumor Cell line [2]) [µM] | Log LC50 (Tumor Cell line [3]) | also measured |
| --- | --- | --- | --- | --- |
| [Bis(aminomethyl)tetramethylenesilane]tetrachloropaltinum(IV) | 4.47 | 49 | – | – |
| [Bis(aminomethyl)pentamethylenesilane]tetrachloropaltinum(IV) [listing 1 of 2 here] | – | – | > -4.01 | – |
| [Bis(aminomethyl)ethylmethylsilane]tetrachloroplatinum(IV) | 6.17 | 39.8 | – | – |
| [Bis(aminomethyl)pentamethylenesilane]dichloropaltinum(II) | – | – | > -4.01 | – |
| [Bis(aminomethyl)pentamethylenesilane]tetrachloropaltinum(IV) [listing 2 of 2 here] | 4.17 | 50.1 | – | – |
| [Bis(aminomethyl)dimethylsilane]tetrachloroplatinum(IV) [listing 1 of 2 here] | – | – | > -4.02 | – |
| CISPLATIN | – | – | > -3.35 | – |
| cis-Bis[[(trimethylsilyl)methyl]amino]tetrachloroplatinum(IV) [listing 1 of 2 here] | – | – | > -4.06 | – |
| CARBOPLATIN | – | – | > -3.61 | – |
| [Bis(aminomethyl)dimethylsilane]tetrachloroplatinum(IV) [listing 2 of 2 here] | 4.79 | 41.7 | – | BWC (Mus musculus [4]): 0 g; BWC (Mus musculus [5]): 0.1 g; BWC (Mus musculus [6]): -0.6 g; BWC (Mus musculus [7]): -2.4 g; BWC (Mus musculus [8]): -1.3 g; BWC (Mus musculus [9]): -5 g; BWC (Mus musculus [10]): -3.4 g; MST (Mus musculus [11]): 8.3 days; MST (Mus musculus [12]): 10 days; MST (Mus musculus [13]): 19 days; MST (Mus musculus [14]): 18.5 days; MST (Mus musculus [15]): 15 days; MST (Mus musculus [16]): 27 days; MST (Mus musculus [17]): 21 days |
| cis-Bis[[(trimethylsilyl)methyl]amino]tetrachloroplatinum(IV) [listing 2 of 2 here] | 5.89 | 22.9 | – | – |
